System: MS2 coat protein
Test: apparent Kd, MS2 coat protein; higher = weaker binding; RNA-MaP array
Procedure, shortened: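 Designs measured on fewer than 10 clusters were excluded from the data. The rest were RNAs transcribed from sequenced DNA templates on an Illumina sequencing chip and incubated at room temperature, with or without input ligand, with fluorescently labeled MS2 coat protein at 1.5 nM to 3 μM for 0.8–1.5 h at the lowest to 10–20 min at the highest concentrations. Apparent Kd is the median of the per-cluster binding-curve fits.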

[1] = designed as: OFF switch for flavin mononucleotide, no ligand
[2] = ligand present: flavin mononucleotide, designed as: OFF switch for flavin mononucleotide
[3] = designed as: ON switch for flavin mononucleotide, no ligand
[4] = ligand present: flavin mononucleotide, designed as: ON switch for flavin mononucleotide
[5] = designed as: ON switch for theophylline, no ligand
[6] = ligand present: theophylline, designed as: ON switch for theophylline

| Sequence | apparent Kd [1] [nM] | apparent Kd [2] [nM] | also measured |
| --- | --- | --- | --- |
| CAAAGUUUUAAGAAGGGAUCGAUUAGAUUCACAUGAGGAUCACCCAUGUAGCCGGGACGGAGAGAUCAGGAUAUUAAAGAUGUC | 55.8 | 31.9 | – |
| CUCCUCGUAGGAUAUCGCACCGCGUACAUGAGGAUCACCCAUGUGAUUCUAUAGAUUAAGCGAGAAGGACGACAGG | 376 | 269 | – |
| ACUAGGGACCUGACAUGAGGAUCACCCAUGUUCUCGGAUCACAAGGAUAUCCGCACGUACCUGUGGGAGAAGGUGUCGUCCCAC | – | – | apparent Kd [3]: 26 nM; apparent Kd [4]: 21.8 nM |
| ACAUGAGGAUCACCCAUGUUGUCAUAGCAACUUUACAGGAGGAGAAGGCGAGGUUGGGCUGCCCUCGAGGAUAUCCGUAGAAAA | – | – | apparent Kd [3]: 10.4 nM; apparent Kd [4]: 6.45 nM |
| UGCCAACAUGAGGAUCACCCAUGUCAGGAUAUCCGGGAGCACUUCAGUAGAAUCCGCUGGAGAAGGGACAUAGG | 24.3 | 21.7 | – |
| GUGACUAGCGUAAGGAUAUUCACGAGCGGCGGCUUGAAGAAGGUACAUGAGGAUCACCCAUGUAGGGUAAUCAA | 41.6 | 44.3 | – |
| GAGCUAUCAGGAUAUACAUGAGGAUCACCCAUGUUUUUUGGAAUCAAGAGGAAUCAAUGUAGAAGGGAUCUCGA | 21.8 | 28.2 | – |
| UACCGGUGACUCGAUACCAGUCCUCUAAAAUACAUGAGGAUCACCCAUGUAACCUUCCCAGACCCUUGGCAGCGACACAUGGAUA | – | – | apparent Kd [5]: 145 nM; apparent Kd [6]: 38.2 nM |
| AUGAAGCUAAGAGAUACCAGUGACCACAGAUACAUGAGGAUCACCCAUGUCUCAAAUUGUCACCCUUGGCAGCUCACUAUCGAAG | – | – | apparent Kd [5]: 10.2 nM; apparent Kd [6]: 9.26 nM |
| GCCAUGUAAGGAUAUCUUAACUUGCAUCACGCGCGGAAUGGAGAGAAGGUACAUGAGGAUCACCCAUGUGAAAA | 19.8 | 28 | – |
| CAACACGGAGAGAAGGAAGCUGAAACGGUGCACUUAGGAUAUCUUCCGCCAGAAAACAUGAGGAUCACCCAUGUUCAGUUAACG | – | – | apparent Kd [3]: 7.82 nM; apparent Kd [4]: 7.54 nM |
| CACACCGAAGGAUAUACUACUGCUAUUUAGAGUGAGGGCGAACAUGAGGAUCACCCAUGUAGAAGGUCGAGAAA | 17.5 | 20.6 | – |
| UCUCACAUGAGGAUCACCCAUGUUAAGGCCCGAGGACCGGUACGGCCGCCACUCGUUGGAAGCCGGUAACGUACGAAUCUUCCGU | – | – | apparent Kd (designed as: ON switch for tryptophan, no ligand): 17.9 nM; apparent Kd (ligand present: tryptophan, designed as: ON switch for tryptophan): 24 nM |
| ACAUGAGGAUCACCCAUGUCCUAAAAUGAGGCGAAUACGGCCAAGGAUAUUGGAACAACAGAAGUCAAGAAGGUGGCUAAAUUA | – | – | apparent Kd [3]: 56.7 nM; apparent Kd [4]: 28.3 nM |
| UAAAAGUUAGGAUAUACUAGUGAGCAAUGAAUAACAAAGUAACAUGAGGAUCACCCAUGUAGAAGGAACUGCAG | 12.1 | 12.4 | – |
| UCAUUGUGAGGAUAUUGAUAGCGGACCUUGAUUCUGUACAACAAGAAGGCACAUGAGGAUCACCCAUGUCAUCA | 16.4 | 58.4 | – |
| CCGGGCGCUUAACAGGAUAUAGCAGUACAUACAUGAGGAUCACCCAUGUCUAUCUUGUAAUAAAGCUAGAAGGGUUCAUCCGAGGU | – | – | apparent Kd [3]: 14 nM; apparent Kd [4]: 9.84 nM |
| GCGGGAGAUCAGAAGGCUAUAACGUUUCACAUGAGGAUCACCCAUGUGGGCUCCUAGGGAUGGAUAGAGGAUAUGACCGAAUAU | 12.9 | 13.3 | – |
| UACAAGUACUAGAAGGAUCGAACCGAAGGUGUGAUAGGAUAUAGAGACAUGAGGAUCACCCAUGUAGGAGUGCAGUCAUACAUU | 27.9 | 23.4 | – |
| GACUGGAGGAGAGGAUAUGCAAAGACUCUAUUCGCAGAAGGCUCGUGCGGUCAACAUGAGGAUCACCCAUGUCUGGCGACAUGC | 6.26 | 8.62 | – |
| UCGAACUAACAAGGAUAUACGCGGGUCGAAACGGUAGAAGGUGUCAACGGUAUCUCACAUGAGGAUCACCCAUGUCGGCAGGGA | 135 | 103 | – |
| UGAGAUAACGCAGGAUAUCAUGCGGCAGUGUAGUGAGAAGGGCGAAUGCAAGGGUCAGACAUGAGGAUCACCCAUGUUCAUAGC | 17.2 | 12.5 | – |
| UGGCACAAGUUAGGAUAUAGCACUUCUGUAAAGCUAGAAGGAACGUUGCACAUGAGGAUCACCCAUGUCAGUAAUUGAUAUGUA | 10.1 | 12.6 | – |
